Reference: the M2OR odorant receptor database

Experiments:
Conditions in all cases: stereoisomer not certain
OR10H4 (Homo sapiens) = biological target: T1, OR10H4 (Homo sapiens) (UniProt Q8NGA5)
T1 sequence (whole entry): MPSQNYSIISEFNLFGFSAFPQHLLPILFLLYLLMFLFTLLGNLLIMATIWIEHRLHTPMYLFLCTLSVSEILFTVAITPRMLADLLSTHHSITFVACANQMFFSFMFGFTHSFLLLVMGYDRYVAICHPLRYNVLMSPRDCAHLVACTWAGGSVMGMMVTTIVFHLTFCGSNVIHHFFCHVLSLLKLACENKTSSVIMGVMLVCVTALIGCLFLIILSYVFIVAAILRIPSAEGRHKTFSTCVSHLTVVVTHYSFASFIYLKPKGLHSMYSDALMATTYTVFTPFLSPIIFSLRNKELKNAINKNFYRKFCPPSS
Method in brief: (§1)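 Each receptor–molecule pair is labelled responsive or non-responsive (inactive) according to whether the original authors judged the measured signal statistically different from baseline. The data were taken from the main text and supplementary material of published papers and checked for typos and inconsistencies. Assay methods differed by source, with transient luciferase assays in mammalian cell lines being common.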

OR10H5 (Homo sapiens) = biological target: T2, OR10H5 (Homo sapiens) (UniProt Q8NGA6)
T2 sequence (whole entry): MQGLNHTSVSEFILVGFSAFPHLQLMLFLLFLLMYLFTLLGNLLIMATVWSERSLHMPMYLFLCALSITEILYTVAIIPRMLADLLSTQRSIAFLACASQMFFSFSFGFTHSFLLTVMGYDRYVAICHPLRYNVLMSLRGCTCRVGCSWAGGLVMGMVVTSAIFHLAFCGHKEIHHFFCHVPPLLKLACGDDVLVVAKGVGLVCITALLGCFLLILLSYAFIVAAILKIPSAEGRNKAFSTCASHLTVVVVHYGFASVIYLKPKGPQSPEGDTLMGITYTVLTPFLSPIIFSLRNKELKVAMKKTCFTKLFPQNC
Method in brief: as §1

OR10J3 (Homo sapiens) = biological target: T3, OR10J3 (Homo sapiens) (UniProt Q5JRS4)
T3 sequence (whole entry): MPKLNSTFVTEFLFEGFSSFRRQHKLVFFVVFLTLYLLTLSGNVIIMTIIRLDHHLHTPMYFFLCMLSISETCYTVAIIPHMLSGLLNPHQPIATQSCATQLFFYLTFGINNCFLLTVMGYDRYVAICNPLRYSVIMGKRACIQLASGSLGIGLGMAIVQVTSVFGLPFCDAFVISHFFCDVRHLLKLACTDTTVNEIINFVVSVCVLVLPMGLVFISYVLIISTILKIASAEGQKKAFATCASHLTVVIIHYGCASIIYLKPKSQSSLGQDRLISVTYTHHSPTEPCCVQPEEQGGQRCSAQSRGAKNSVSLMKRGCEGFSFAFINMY
Method in brief: as §1

OR10J4 (Homo sapiens) = OR10J4 (Homo sapiens) (UniProt P0C629)
Chain of OR10J4 (Homo sapiens) (P0C629 whole entry F198I): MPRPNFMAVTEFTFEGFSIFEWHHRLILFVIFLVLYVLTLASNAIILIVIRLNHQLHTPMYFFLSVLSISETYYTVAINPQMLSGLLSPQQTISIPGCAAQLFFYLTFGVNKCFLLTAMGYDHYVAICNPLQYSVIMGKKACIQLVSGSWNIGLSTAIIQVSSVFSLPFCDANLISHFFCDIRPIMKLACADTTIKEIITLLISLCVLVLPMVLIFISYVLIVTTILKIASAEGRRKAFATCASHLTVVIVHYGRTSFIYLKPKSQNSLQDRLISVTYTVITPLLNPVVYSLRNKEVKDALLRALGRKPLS
Method in brief: as §1

OR10J5 (Homo sapiens) = biological target: T4, OR10J5 (Homo sapiens) (UniProt Q8NHC4)
T4 sequence (whole entry): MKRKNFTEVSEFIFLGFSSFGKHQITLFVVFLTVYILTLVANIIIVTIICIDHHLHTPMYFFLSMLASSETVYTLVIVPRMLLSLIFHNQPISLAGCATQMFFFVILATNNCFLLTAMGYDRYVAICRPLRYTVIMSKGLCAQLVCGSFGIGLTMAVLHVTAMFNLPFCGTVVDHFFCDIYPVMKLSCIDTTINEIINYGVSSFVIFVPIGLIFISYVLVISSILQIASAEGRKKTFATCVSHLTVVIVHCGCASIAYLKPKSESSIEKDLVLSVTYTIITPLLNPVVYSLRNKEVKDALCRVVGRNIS
Method in brief: as §1

OR10K1 (Homo sapiens) = biological target: T5, OR10K1 (Homo sapiens) (UniProt Q8NGX5)
T5 sequence (whole entry): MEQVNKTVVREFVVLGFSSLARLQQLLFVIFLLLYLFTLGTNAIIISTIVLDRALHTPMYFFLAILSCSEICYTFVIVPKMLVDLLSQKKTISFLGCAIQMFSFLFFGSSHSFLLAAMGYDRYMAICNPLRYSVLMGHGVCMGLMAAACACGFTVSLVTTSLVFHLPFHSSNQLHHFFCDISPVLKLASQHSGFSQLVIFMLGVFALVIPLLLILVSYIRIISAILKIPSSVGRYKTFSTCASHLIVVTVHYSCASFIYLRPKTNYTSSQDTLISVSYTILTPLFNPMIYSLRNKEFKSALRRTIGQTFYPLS
Method in brief: as §1

OR10K2 (Homo sapiens) = biological target: T6, OR10K2 (Homo sapiens) (UniProt Q6IF99)
T6 sequence (whole entry): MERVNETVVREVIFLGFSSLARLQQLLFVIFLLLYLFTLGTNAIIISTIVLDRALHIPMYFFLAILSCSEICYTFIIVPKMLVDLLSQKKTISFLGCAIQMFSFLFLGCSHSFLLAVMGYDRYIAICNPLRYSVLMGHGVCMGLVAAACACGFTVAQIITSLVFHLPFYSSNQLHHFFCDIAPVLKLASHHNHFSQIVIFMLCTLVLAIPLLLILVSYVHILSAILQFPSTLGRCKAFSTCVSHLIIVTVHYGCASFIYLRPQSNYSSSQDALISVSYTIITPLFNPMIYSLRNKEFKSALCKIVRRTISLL
Method in brief: as §1

OR10P1 (Homo sapiens) = biological target: T7, OR10P1 (Homo sapiens) (UniProt Q8NGE3)
T7 sequence (whole entry): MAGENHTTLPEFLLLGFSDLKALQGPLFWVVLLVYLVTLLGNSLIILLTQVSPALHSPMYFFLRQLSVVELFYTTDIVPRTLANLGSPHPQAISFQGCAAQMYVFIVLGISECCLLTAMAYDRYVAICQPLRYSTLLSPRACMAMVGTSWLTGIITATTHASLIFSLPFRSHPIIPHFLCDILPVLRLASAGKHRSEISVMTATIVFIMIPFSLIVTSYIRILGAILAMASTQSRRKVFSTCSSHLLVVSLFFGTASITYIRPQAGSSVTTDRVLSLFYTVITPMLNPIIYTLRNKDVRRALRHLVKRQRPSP
Method in brief: as §1

OR10Q1 (Homo sapiens) = biological target: T8, OR10Q1 (Homo sapiens) (UniProt Q8NGQ4)
T8 sequence (whole entry): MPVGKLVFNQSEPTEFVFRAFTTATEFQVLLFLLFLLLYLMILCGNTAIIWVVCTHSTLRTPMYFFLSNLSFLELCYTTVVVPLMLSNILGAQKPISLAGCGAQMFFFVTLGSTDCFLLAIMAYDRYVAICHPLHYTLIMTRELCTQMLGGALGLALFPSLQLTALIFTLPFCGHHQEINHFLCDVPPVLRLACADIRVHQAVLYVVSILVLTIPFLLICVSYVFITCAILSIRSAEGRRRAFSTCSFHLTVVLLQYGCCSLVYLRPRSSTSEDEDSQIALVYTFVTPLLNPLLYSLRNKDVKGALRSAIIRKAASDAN
Method in brief: as §1

OR10R2 (Homo sapiens) = biological target: T9, OR10R2 (Homo sapiens) (UniProt Q8NGX6)
T9 sequence (whole entry): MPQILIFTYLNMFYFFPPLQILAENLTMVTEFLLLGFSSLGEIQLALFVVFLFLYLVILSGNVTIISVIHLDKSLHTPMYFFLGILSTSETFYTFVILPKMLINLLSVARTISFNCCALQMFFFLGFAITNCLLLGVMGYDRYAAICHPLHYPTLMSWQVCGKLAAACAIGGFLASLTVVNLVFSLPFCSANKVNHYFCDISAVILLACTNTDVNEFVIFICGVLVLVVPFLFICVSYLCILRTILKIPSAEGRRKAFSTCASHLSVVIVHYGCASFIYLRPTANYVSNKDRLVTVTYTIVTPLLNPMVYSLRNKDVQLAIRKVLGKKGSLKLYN
Method in brief: as §1

OR10S1 (Homo sapiens) = biological target: T10, OR10S1 (Homo sapiens) (UniProt Q8NGN2)
T10 sequence (whole entry): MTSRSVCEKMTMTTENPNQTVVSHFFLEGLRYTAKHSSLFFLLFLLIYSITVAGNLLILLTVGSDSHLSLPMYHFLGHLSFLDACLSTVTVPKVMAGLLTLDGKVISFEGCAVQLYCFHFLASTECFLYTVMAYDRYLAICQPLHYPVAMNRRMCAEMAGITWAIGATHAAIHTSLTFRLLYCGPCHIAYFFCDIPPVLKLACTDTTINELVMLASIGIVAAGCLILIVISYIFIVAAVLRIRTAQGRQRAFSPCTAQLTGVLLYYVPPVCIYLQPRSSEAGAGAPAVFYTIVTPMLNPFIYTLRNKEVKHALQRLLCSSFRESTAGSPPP
Method in brief: as §1

OR10T2 (Homo sapiens) = biological target: T11, OR10T2 (Homo sapiens) (UniProt Q8NGX3)
T11 sequence (whole entry): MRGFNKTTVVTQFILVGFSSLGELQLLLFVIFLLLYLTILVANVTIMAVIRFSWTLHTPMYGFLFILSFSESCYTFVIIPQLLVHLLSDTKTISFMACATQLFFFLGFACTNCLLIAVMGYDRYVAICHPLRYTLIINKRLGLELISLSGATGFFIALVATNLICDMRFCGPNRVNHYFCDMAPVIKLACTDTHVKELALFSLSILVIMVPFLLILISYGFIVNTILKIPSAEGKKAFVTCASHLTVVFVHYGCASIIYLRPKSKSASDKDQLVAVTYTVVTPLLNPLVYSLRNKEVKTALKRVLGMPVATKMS
Method in brief: as §1

OR10V1 (Homo sapiens) = biological target: T12, OR10V1 (Homo sapiens) (UniProt Q8NGI7)
T12 sequence (whole entry): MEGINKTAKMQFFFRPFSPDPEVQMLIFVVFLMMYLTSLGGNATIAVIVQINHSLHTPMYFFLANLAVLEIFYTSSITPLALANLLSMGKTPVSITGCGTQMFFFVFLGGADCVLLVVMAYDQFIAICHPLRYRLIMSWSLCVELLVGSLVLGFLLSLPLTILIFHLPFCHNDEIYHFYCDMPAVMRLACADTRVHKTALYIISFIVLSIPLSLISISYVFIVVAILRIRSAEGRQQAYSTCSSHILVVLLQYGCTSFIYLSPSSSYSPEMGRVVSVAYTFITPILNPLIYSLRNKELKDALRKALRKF
Method in brief: as §1

OR10W1 (Homo sapiens) = biological target: T13, OR10W1 (Homo sapiens) (UniProt Q8NGF6)
T13 sequence (whole entry): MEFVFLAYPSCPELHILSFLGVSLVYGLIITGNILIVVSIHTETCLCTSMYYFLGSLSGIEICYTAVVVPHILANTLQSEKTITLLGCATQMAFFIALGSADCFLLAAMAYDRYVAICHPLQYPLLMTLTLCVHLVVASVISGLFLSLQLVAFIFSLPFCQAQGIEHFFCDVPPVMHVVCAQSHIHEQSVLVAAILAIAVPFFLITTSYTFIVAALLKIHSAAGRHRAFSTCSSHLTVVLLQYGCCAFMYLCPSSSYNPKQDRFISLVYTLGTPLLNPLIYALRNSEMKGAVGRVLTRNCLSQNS
Method in brief: as §1

OR10X1 (Homo sapiens) = biological target: T14, OR10X1 (Homo sapiens) (UniProt Q8NGY0)
T14 sequence (whole entry): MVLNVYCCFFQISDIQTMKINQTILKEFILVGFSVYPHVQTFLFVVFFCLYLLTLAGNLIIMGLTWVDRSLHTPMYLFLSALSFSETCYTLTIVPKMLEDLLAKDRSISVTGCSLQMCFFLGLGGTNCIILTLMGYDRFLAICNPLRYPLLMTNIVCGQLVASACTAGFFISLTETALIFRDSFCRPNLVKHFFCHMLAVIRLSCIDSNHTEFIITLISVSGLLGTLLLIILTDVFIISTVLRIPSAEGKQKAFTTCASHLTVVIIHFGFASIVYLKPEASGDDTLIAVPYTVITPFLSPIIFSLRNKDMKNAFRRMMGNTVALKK
Method in brief: as §1

OR10Z1 (Homo sapiens) = biological target: T15, OR10Z1 (Homo sapiens) (UniProt Q8NGY1)
T15 sequence (whole entry): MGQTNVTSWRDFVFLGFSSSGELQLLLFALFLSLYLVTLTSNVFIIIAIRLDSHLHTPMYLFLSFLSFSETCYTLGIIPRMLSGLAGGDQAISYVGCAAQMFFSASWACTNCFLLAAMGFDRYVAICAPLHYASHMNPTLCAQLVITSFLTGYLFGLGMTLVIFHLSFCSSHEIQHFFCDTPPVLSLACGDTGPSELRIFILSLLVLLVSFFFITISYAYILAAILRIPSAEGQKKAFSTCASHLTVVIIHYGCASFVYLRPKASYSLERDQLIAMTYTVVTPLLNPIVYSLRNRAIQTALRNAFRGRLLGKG
Method in brief: as §1

OR11A1 (Homo sapiens) = biological target: T16, OR11A1 (Homo sapiens) (UniProt Q9GZK7)
T16 sequence (whole entry): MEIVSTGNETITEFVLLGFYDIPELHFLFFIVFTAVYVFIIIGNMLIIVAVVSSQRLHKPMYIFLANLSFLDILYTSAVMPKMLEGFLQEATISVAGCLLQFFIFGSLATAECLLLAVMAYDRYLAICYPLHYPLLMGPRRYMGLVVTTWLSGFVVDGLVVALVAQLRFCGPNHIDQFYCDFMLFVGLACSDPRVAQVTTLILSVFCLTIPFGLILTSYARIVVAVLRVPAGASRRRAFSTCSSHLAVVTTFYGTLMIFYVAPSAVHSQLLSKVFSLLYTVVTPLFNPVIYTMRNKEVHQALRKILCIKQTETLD
Method in brief: as §1

OR11G2 (Homo sapiens) = biological target: T17, OR11G2 (Homo sapiens) (UniProt Q8NGC1)
T17 sequence (whole entry): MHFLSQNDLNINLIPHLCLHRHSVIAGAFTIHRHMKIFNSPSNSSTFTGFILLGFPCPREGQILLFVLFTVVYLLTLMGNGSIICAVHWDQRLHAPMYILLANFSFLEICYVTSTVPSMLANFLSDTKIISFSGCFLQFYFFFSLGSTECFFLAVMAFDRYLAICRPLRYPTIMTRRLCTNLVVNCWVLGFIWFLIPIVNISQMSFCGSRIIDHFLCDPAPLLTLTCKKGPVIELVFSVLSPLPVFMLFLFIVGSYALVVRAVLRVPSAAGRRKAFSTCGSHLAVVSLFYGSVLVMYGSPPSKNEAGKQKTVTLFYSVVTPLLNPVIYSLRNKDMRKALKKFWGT
Method in brief: as §1

OR11H1 (Homo sapiens) = biological target: T18, OR11H1 (Homo sapiens) (UniProt Q8NG94)
T18 sequence (whole entry): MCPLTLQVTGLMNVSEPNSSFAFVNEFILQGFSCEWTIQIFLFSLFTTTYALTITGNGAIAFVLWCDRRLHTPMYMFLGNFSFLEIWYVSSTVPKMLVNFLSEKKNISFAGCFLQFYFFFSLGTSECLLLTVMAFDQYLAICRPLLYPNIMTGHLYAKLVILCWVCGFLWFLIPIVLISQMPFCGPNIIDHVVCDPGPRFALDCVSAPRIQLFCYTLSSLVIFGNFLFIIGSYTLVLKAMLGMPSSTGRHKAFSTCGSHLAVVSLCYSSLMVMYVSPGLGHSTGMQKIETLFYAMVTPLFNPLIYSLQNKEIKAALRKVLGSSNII
Method in brief: as §1

Measured: odorant receptor agonist call

CC(=O)c1c(C)c([N+](=O)[O-])c(C(C)(C)C)c([N+](=O)[O-])c1C
inactive: all assays above
